Data as given in ChEMBL document CHEMBL4732185, “Synthesis, biological evaluation and structure-activity relationship of novel dichloroacetophenones targeting pyruvate dehydrogenase kinases with potent anticancer activity” (Eur J Med Chem, 2021).
The source made the active and inactive calls.

Key:
A-375 [1] = assay: Induction of cell cycle arrest in human A375 cells assessed as accumulation at G1 phase at 1 uM after 24 hrs by propidium iodide staining based flow cytometric analysis (reference value: 52.65%); format: functional
A-375 [2] = assay: Inhibition of PDK in human A375 cells assessed as reduction in phosphorylation of PDC E1alpha at ser293 residues at 2.5 to 5 uM after 24 hrs by Western blot analysis; format: cell-based; conditions: dose 2.5-5 µM
How it was run: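 A375 cells in 6-well plates, treated 24 h. Lysed 15 min and spun 12000 rpm at 4 °C for 15 min. Protein equalized by BCA and denatured in SDS buffer at 100 °C for 8 min. Run on SDS-PAGE, transferred to nitrocellulose, blocked in 5% milk 2 h, primary antibody overnight, HRP anti-rabbit IgG 2 h, ECL detection.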

A-375 [3] = assay: Induction of apoptosis in human A375 cells assessed as early apoptotic cells at 5 uM after 24 hrs by annexinV-FITC/propidium iodide staining based flow cytometric analysis (reference value: 0.87%); format: functional
A-375 [4] = assay: Induction of apoptosis in human A375 cells assessed as early apoptotic cells at 5 uM after 12 hrs by annexinV-FITC/propidium iodide staining based flow cytometric analysis (reference value: 0.87%); format: functional
A-375 [5] = assay: Antitumour activity against human A375 cells xenografted with mouse assessed as tumour growth inhibition at 5 mg/kg, im administered once per three days for 21 days; format: functional, organism-based; conditions: time 21.0 day
How it was run: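 Xenograft model. A375 cells harvested at 80% confluence with trypsin/EDTA, resuspended in serum-free DMEM and injected subcutaneously into the right flank of mice. Once tumours were visible (about 7 days), mice were randomised to vehicle or 5 mg/kg groups, n = 4, dosed by intramuscular injection once every three days. Tumour growth and body weight followed; tumours harvested and weighed at 21 days.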

A-375 [6] = assay: Antiproliferative activity against human A375 cells assessed as growth inhibition after 72 hrs by MTT assay; format: functional, cell-based; conditions: Homo sapiens, A-375, 72 h; read-out: IC50
How it was run: (§1)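 MTT viability assay. Cancer lines seeded at 3000–6000 cells/well and L02 at 7000 cells/well, cultured overnight, then exposed to a full dose range for 72 h. MTT (0.5 mg/mL) added for 4 h, supernatant removed, formazan dissolved in DMSO, absorbance read at 570 nm. IC50 taken as the mean of three independent experiments. Cells grown in DMEM + 10% FBS, 37 °C, 5% CO2.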

A-375 [7] = assay: Induction of apoptosis in human A375 cells assessed as late apoptotic cells at 5 uM after 36 hrs by annexinV-FITC/propidium iodide staining based flow cytometric analysis (reference value: 1.02%); format: functional
A549 = assay: Antiproliferative activity against human A549 cells assessed as growth inhibition at 1 uM after 72 hrs by MTT assay relative to control; format: functional; conditions: read-out: GI
How it was run: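 Single-concentration MTT screen on MCF-7 and A549 cells grown in DMEM + 10% FBS. Cells at 3000–6000/well, cultured overnight, then given compound in buffer with 1% DMSO for 72 h. MTT (0.5 mg/mL) added for 4 h, formazan dissolved in DMSO, A570 read. Percent inhibition reported as the average ± S.D. of three independent measurements.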

PC-3 = assay: Antiproliferative activity against human PC3 cells assessed as growth inhibition after 72 hrs by MTT assay; format: functional, cell-based; conditions: Homo sapiens, PC-3, 72 h; read-out: IC50; how it was run: as §1
[8] = biological target: [Pyruvate dehydrogenase (acetyl-transferring)] kinase isozyme 1, mitochondrial (Homo sapiens, UniProt Q15118); assay: Binding affinity to PDK1 (unknown origin) by isothermal titration calorimetry
How it was run: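 Isothermal titration calorimetry at 25 °C. Compound dissolved in DMSO, diluted to 100 µM in buffer and placed in the titration syringe; 250 µL of PDK protein solution in the reaction cell. Titrant added in 2.5 µL increments per injection.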

A-375 [9] = assay: Induction of apoptosis in human A375 cells assessed as necrotic cells at 5 uM after 36 hrs by annexinV-FITC/propidium iodide staining based flow cytometric analysis (reference value: 1.63%); format: functional
[10] = Inhibition of PDK (unknown origin) using RYHGHSMSDP as substrate after 30 mins by Kinase-Glo luminescent assay; set-up: species or system Homo sapiens
A-375 [11] = assay: Induction of cell cycle arrest in human A375 cells assessed as accumulation at S phase at 1 uM after 24 hrs by propidium iodide staining based flow cytometric analysis (reference value: 37.33%); format: functional
A-375 [12] = assay: Induction of apoptosis in human A375 cells assessed as viable cells at 5 uM after 36 hrs by annexinV-FITC/propidium iodide staining based flow cytometric analysis (reference value: 94.15%); format: functional; conditions: read-out: Activity
A-375 [13] = assay: Inhibition of PDK in human A375 cells assessed as reduction lactate formation at 2.5 to 5 uM after 4 hrs by Nova Bio-profile Flex analyzer; format: cell-based; conditions: dose 2.5-5 µM
How it was run: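 A375 cells seeded at 2.5 × 10⁵/well in 24-well plates and cultured overnight. Treated 4 h at 37 °C. Medium collected and centrifuged 4 min at 12000 rpm for lactate determination.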

L02 = assay: Cytotoxicity against human L02 cells assessed as reduction in cell viability after 72 hrs by MTT assay; format: cell-based; conditions: Homo sapiens, L02, 72 h; read-out: IC50; how it was run: as §1
MCF7 = assay: Antiproliferative activity against human MCF7 cells assessed as growth inhibition after 72 hrs by MTT assay; format: functional, cell-based; conditions: Homo sapiens, MCF7, 72 h; read-out: IC50; how it was run: as §1
A-375 [14] = assay: Induction of apoptosis in human A375 cells assessed as necrotic cells at 1 uM after 36 hrs by annexinV-FITC/propidium iodide staining based flow cytometric analysis (reference value: 1.63%); format: functional
A-375 [15] = assay: Inhibition of cell migration in human A375 cells at 0.5 to 2 uM after 24 hrs by wound healing assay; format: functional, cell-based; conditions: dose 0.5-2 µM
How it was run: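 A375 monolayer scratched and treated for 24 h, imaged at ×100. Closure ratio (%) = (start scratched area − after scratched area)/start scratched area, compared with control. P < 0.05 versus control considered significant.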

A-375 [16] = assay: Induction of apoptosis in human A375 cells assessed as necrotic cells at 5 uM after 12 hrs by annexinV-FITC/propidium iodide staining based flow cytometric analysis (reference value: 0.56%); format: functional
A-375 [17] = assay: Induction of apoptosis in human A375 cells assessed as necrotic cells at 5 uM after 24 hrs by annexinV-FITC/propidium iodide staining based flow cytometric analysis (reference value: 0.56%); format: functional
A-375 [18] = assay: Inhibition of PDK in human A375 cells assessed as increase in oxygen consumption rate after 4 hrs by XFe cell Mito stress test assay; format: cell-based; conditions: dose 2.5-5 µM
How it was run: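 A375 cells attached, then given an extra 100 µL growth medium and incubated 24 h. Treated 4 h, then rinsed twice with pre-warmed XFe base medium. OCR measured as in a previous report.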

A-375 [19] = assay: Induction of apoptosis in human A375 cells assessed as late apoptotic cells at 1 uM after 36 hrs by annexinV-FITC/propidium iodide staining based flow cytometric analysis (reference value: 1.02%); format: functional
A-375 [20] = assay: Induction of cell cycle arrest in human A375 cells assessed as accumulation at S phase at 5 uM after 24 hrs by propidium iodide staining based flow cytometric analysis (reference value: 37.33%); format: functional
A-375 [21] = assay: Induction of apoptosis in human A375 cells assessed as early apoptotic cells at 1 uM after 36 hrs by annexinV-FITC/propidium iodide staining based flow cytometric analysis (reference value: 3.2%); format: functional

Sequence of [Pyruvate dehydrogenase (acetyl-transferring)] kinase isozyme 1, mitochondrial (Q15118 whole entry): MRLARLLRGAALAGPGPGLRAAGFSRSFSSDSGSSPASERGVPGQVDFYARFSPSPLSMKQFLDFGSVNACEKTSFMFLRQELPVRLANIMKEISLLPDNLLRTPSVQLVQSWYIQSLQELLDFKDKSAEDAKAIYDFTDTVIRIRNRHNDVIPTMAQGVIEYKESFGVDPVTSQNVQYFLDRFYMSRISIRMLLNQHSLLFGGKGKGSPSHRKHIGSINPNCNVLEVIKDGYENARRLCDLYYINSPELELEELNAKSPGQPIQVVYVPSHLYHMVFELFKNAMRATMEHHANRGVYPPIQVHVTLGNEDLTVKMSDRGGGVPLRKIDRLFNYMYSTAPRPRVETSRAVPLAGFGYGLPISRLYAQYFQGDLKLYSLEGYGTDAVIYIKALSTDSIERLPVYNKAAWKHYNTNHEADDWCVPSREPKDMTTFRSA

## CC(C)(CO)c1ccc(Nc2ccc(C(=O)C(Cl)Cl)cc2[N+](=O)[O-])cc1
A-375 [1]
  Activity: 55.72%
A-375 [2]
  inhibition: Active
A-375 [3]
  Activity: 6.47%
A-375 [4]
  Activity: 8.7%
A-375 [5]
  Activity: Active
A-375 [6]
  IC50: 1100 nM
A-375 [7]
  Activity: 38.81%
A549
  inhibition of growth at 1 µM: 29.4%
PC-3
  IC50: 3800 nM
[8]
  Kd: 210 nM
A-375 [9]
  Activity: 4.21%
[10]
  EC50: 90 nM
A-375 [11]
  Activity: 34.63%
A-375 [12]
  viability at 5 µM: 44.5%
A-375 [13]
  inhibition: Active
L02
  IC50: 14400 nM
MCF7
  IC50: 2400 nM
A-375 [14]
  Activity: 4.06%
A-375 [15]
  inhibition: Active
A-375 [16]
  Activity: 1.65%
A-375 [17]
  Activity: 3.56%
A-375 [18]
  inhibition: Dose-dependent effect
A-375 [19]
  Activity: 7.43%
A-375 [20]
  Activity: 27.43%
A-375 [21]
  Activity: 6.64%
